# Experimental data as given in ChEMBL document CHEMBL1142812, “Synthesis and structure-activity relationship of imidazo[1,2-a]benzimidazoles as corticotropin-releasing factor 1 receptor antagonists” (Bioorg Med Chem Lett, 2005).
# Key:
# [1] = target: T1, Corticotropin-releasing factor receptor 1 (Homo sapiens, UniProt P34998); test: Binding affinity for human corticotropin releasing factor receptor 1
# T1 sequence (P34998 whole entry): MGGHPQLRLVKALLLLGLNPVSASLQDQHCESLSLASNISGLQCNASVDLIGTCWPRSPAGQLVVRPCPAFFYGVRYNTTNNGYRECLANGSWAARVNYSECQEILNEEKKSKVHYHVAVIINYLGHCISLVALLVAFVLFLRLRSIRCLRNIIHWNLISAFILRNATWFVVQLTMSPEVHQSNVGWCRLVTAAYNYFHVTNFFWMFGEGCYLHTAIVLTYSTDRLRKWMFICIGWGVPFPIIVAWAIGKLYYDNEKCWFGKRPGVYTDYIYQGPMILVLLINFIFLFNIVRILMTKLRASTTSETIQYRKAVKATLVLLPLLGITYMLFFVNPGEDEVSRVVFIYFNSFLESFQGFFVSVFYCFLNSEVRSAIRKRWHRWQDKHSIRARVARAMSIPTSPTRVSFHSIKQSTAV
# [2] = Bioavailability (dissolved in DMSO) at 10 mg/kg of oral administration in rat was determined; assay type: ADME, organism-based; details: in vivo
# How it was run: (§1)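 Rats dosed with the compound at 10 mg/kg orally and 2 mg/kg intravenously, in 10/10/80 Cremophor/DMSO/water. Dosing volumes were 3 mL/kg p.o. and 1 mL/kg i.v. Plasma concentrations were followed over time to derive clearance, volume of distribution, terminal half-life, oral AUC and oral bioavailability.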
# [3] = Volume of distribution (dissolved in DMSO) at 2 mg/kg of intravenous administration in rat was determined; assay type: ADME, organism-based; parameters: dose 2 mg/kg, route intravenous; details: in vivo; how it was run: as §1
# [4] = Plasma clearance (dissolved in DMSO) at 2 mg/kg of intravenous administration in rat was determined; assay type: ADME, organism-based; parameters: dose 2 mg/kg, route intravenous; how it was run: as §1
# [5] = Plasma clearance (dissolved in DMSO) at 2 mg/kg of intravenous administration in rat was determined
# [6] = Mean plasma area under curve (dissolved in DMSO) at 10 mg/kg of oral administration in rat was determined; assay type: ADME, organism-based; parameters: dose 10 mg/kg, route oral; how it was run: as §1
# [7] = Terminal half life (dissolved in DMSO) at 2 mg/kg of intravenous administration in rat was determined; details: in vivo
# [8] = Terminal half life (dissolved in DMSO) at 2 mg/kg of intravenous administration in rat was determined; assay type: ADME, organism-based; parameters: dose 2 mg/kg, route intravenous; details: in vivo; how it was run: as §1
# [9] = Maximum peak plasma concentration (dissolved in DMSO) at 10 mg/kg of p.o. administration in rat was determined; details: po
# [10] = Brain concentration to plasma concentration ratio (dissolved in DMSO) at 2 mg/kg of intravenous administration in rat after 2 h; assay type: ADME, organism-based; parameters: dose 2 mg/kg, route intravenous; details: brain and plasma, read-out: B/P
# How it was run: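 Compound given intravenously to rats at 2 mg/kg in 10/10/80 Cremophor/DMSO/water at 1 mL/kg. Brain and plasma concentrations were measured at 2 h and expressed as a brain-to-plasma ratio.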
# [11] = Volume of distribution (dissolved in DMSO) at 2 mg/kg of […] administration in rat was determined; assay type: ADME, organism-based; parameters: dose 2 mg/kg; details: in vivo
Ki [1],Structure (SMILES),other results
7.1 nM,Cc1cc(C)c(-n2c3ccccc3n3c(CN(CC4CC4)CC(F)(F)F)c(C(F)(F)F)nc23)c(C)c1,–
23 nM,CCCN(Cc1c(C(F)(F)F)nc2n(-c3c(C)cc(C)cc3C)c3ccccc3n12)CC1CC1,bioavailability [2]: 35%; Vd [3]: 0.6 L/kg; clearance [4]: 5.1 mL/min/kg; CL/F [5]: 5.1 mL/min/kg; AUC [6]: 11400 ng·h/mL; half-life [7]: 4.1 h; half-life [8]: 4.1 h; Cmax [9]: 2380 ng/mL; Kp at 2 h [10]: 0.03; Vd [11]: 0.6 L/kg
930 nM,CCCN(CC1CC1)C(=O)c1c(CC)nc2n(-c3c(C)cc(C)cc3C)c3ccc(F)cc3n12,–
1410 nM,CCN(CCC1CC1)Cc1c(C(F)(F)F)nc2n(-c3c(C)cc(C)cc3C)c3ccccc3n12,–
704 nM,CCCCN(CC)Cc1c(C(F)(F)F)nc2n(-c3c(C)cc(C)cc3C)c3ccccc3n12,–
573 nM,Cc1cc(C)c(-n2c3ccccc3n3c(CN(C)Cc4ccccc4)c(C(F)(F)F)nc23)c(C)c1,–
150 nM,CCCN(Cc1c(CC)nc2n(-c3c(C)cc(C)cc3C)c3ccc(F)cc3n12)CC1CC1,–
138 nM,C=CCN(CC=C)Cc1c(C(F)(F)F)nc2n(-c3c(C)cc(C)cc3C)c3ccccc3n12,–
362 nM,CCCN(CCC1CC1)Cc1c(C(F)(F)F)nc2n(-c3c(C)cc(C)cc3C)c3ccccc3n12,–
21 nM,CCCN(Cc1c(CC)nc2n(-c3c(C)cc(C)cc3C)c3ccccc3n12)CC1CC1,–
250 nM,CCCN(CCc1ccccc1)Cc1c(C(F)(F)F)nc2n(-c3c(C)cc(C)cc3C)c3ccccc3n12,–
26 nM,CCCN(Cc1c(C(F)(F)F)nc2n(-c3c(C)cc(C)cc3C)c3ccccc3n12)CC1CCC1,–
360 nM,CCCN(CC1CC1)C(=O)c1c(C)nc2n(-c3c(C)cc(C)cc3C)c3ccccc3n12,–
653 nM,Cc1cc(C)c(-n2c3ccccc3n3c(CN(CCC4CC4)CC(F)(F)F)c(C(F)(F)F)nc23)c(C)c1,–
75 nM,CCCN(Cc1c(C(F)(F)F)nc2n(-c3c(C)cc(C)cc3C)c3ccccc3n12)CC(F)(F)F,–
4050 nM,CCCN(Cc1ccccc1)Cc1c(C(F)(F)F)nc2n(-c3c(C)cc(C)cc3C)c3ccccc3n12,–
410 nM,CCCN(CCc1ccccc1)Cc1c(C(F)(F)F)nc2n(-c3ccc(C(C)C)cc3Br)c3ccccc3n12,–
150 nM,CCCN(Cc1c(C(F)(F)F)nc2n(-c3ccc(C(C)C)cc3Br)c3ccccc3n12)CC1CC1,–
291 nM,Cc1cc(C)c(-n2c3ccccc3n3c(CN(CCC(F)(F)F)CC(F)(F)F)c(C(F)(F)F)nc23)c(C)c1,–
13 nM,Cc1cc(C)c(-n2c3ccccc3n3c(CN(CCC(F)(F)F)CC4CC4)c(C(F)(F)F)nc23)c(C)c1,–
7710 nM,CCCCN(Cc1ccccc1)Cc1c(C(F)(F)F)nc2n(-c3c(C)cc(C)cc3C)c3ccccc3n12,–

Ki [1],Structure (SMILES),other results
53 nM,Cc1cc(C)c(-n2c3ccccc3n3c(CN(CC4CCC4)CC(F)(F)F)c(C(F)(F)F)nc23)c(C)c1,–
54 nM,CC(C)c1ccc(-n2c3ccccc3n3c(CN(CC4CC4)CC4CC4)c(C(F)(F)F)nc23)c(Br)c1,–
75 nM,CCCN(Cc1c(C(F)(F)F)nc2n(-c3c(C)cc(C)cc3C)c3ccccc3n12)CC(F)(F)C(F)(F)F,–
59 nM,CCCN(Cc1c(C)nc2n(-c3c(C)cc(C)cc3C)c3ccc(F)cc3n12)CC1CC1,–
333 nM,Cc1cc(C)c(-n2c3ccccc3n3c(CN(CCc4ccccc4)CCc4ccccc4)c(C(F)(F)F)nc23)c(C)c1,–
1600 nM,CCCN(CCc1ccccc1)Cc1c(C(F)(F)F)nc2n(-c3ccc(Cl)cc3Cl)c3ccccc3n12,–
2770 nM,CCN(Cc1ccccc1)Cc1c(C(F)(F)F)nc2n(-c3c(C)cc(C)cc3C)c3ccccc3n12,–
570 nM,CCCN(CC1CC1)C(=O)c1c(CC)nc2n(-c3c(C)cc(C)cc3C)c3ccccc3n12,–
370 nM,CCCN(Cc1c(C(F)(F)F)nc2n(-c3ccc(Cl)cc3Cl)c3ccccc3n12)CC1CC1,–
457 nM,Cc1cc(C)c(-n2c3ccccc3n3c(CN(CCC4CC4)CCC(F)(F)F)c(C(F)(F)F)nc23)c(C)c1,–
11 nM,Cc1cc(C)c(-n2c3ccccc3n3c(CN(CC4CC4)CC4CC4)c(C(F)(F)F)nc23)c(C)c1,–
68 nM,CCCN(CCC(F)(F)F)Cc1c(C(F)(F)F)nc2n(-c3c(C)cc(C)cc3C)c3ccccc3n12,–
240 nM,FC(F)(F)c1nc2n(-c3ccc(Cl)cc3Cl)c3ccccc3n2c1CN(CC1CC1)CC1CC1,–
744 nM,Cc1cc(C)c(-n2c3ccccc3n3c(CN(CCc4ccccc4)CC(F)(F)F)c(C(F)(F)F)nc23)c(C)c1,–
28 nM,CCN(Cc1c(C(F)(F)F)nc2n(-c3c(C)cc(C)cc3C)c3ccccc3n12)CC1CC1,–
618 nM,Cc1cc(C)c(-n2c3ccccc3n3c(CN(CCc4ccccc4)CCC(F)(F)F)c(C(F)(F)F)nc23)c(C)c1,–
1180 nM,CCCN(CC1CC1)C(=O)c1c(C)nc2n(-c3c(C)cc(C)cc3C)c3ccc(F)cc3n12,–
20 nM,CCCN(Cc1c(C)nc2n(-c3c(C)cc(C)cc3C)c3ccccc3n12)CC1CC1,–
34 nM,Cc1cc(C)c(-n2c3ccccc3n3c(CN(CC4CC4)CC(F)(F)C(F)(F)F)c(C(F)(F)F)nc23)c(C)c1,–
3560 nM,CCCN(CC1CC1)C(=O)c1c(C(F)(F)F)nc2n(-c3c(C)cc(C)cc3C)c3ccccc3n12,–
